A selection: hits, their analogues and other compounds. The true share with any hit is near 3.7%.
KCNQ1 act: potentiates or activates the human KCNQ1 potassium channel; P51787; CHO-K1 KCNQ1, thallium flux FluxOR fluorescence; active compounds read high; B-score at 10 µM; 310,000 tested, 0.35% active;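 active = fluorescence ratio B-score, a plate-corrected score, at least three library SD, with initial intensity B-score within 5 SD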
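assay system = CHO-K1 cells stably expressing KCNQ1 | medium = assay buffer, equal DMSO in all wells | timing = 37 °C overnight plating, 90-min dark dye load, 20-min compound pretreatment | measured by = kinetic FluxOR thallium fluorescence, 10-s 1-Hz baseline, 110-s post-stimulus read | measure = fluorescence change relative to baseline, converted to B score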
hERG protect: shields human hERG channel from block by proarrhythmic agents; Q12809; CHO-hERG, FluxOR thallium flux, dofetilide IC70 present; activation (rescue from dofetilide block), less the hit threshold, % at 10 µM; 310,000 tested, 0.51% active; AID 1511;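 active = activation above the mean of controls blocked by dofetilide plus 5 SD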;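 also: thallium influx through hERG after potassium depolarization seen as dye fluorescence rise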
Kir21 block: inhibitors of mouse Kir2.1 inward-rectifier potassium channel. B-score at 10 µM. 310,000 tested, 0.85% active. HEK293-Kir2.1, FluxOR thallium flux fluorescence; active compounds read low. AID 1672. P35561;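 active = fluorescence ratio B-score at or below minus 3 SD of library scores, with starting-brightness B-score within 2 SD, cut at about -4.2 in these data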;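 also: channel flux triggered by added potassium and thallium sulfate stimulus; B-score of peak minus minimum fluorescence over baseline after thallium stimulus; more negative B-score means stronger Kir2.1 block with less thallium influx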
Target sequence (P35561 whole entry, looked up): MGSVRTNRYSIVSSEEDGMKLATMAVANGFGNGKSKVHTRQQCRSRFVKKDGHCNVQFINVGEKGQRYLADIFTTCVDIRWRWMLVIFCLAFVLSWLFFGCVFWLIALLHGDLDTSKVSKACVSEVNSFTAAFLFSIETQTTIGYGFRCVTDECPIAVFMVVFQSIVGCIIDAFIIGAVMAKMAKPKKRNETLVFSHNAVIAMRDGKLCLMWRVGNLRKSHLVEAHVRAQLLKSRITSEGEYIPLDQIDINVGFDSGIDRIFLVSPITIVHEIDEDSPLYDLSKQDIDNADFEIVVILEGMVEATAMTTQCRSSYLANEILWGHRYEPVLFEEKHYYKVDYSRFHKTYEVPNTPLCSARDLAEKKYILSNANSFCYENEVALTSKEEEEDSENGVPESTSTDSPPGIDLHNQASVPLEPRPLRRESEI
KCNQ1 block: human KCNQ1 channel inhibition; AID 2642; 310,000 tested, 1.3% active; P51787; B-score at 10 µM; CHO-K1 KCNQ1, FluxOR thallium flux fluorescence; active compounds read high;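 active = compounds whose thallium flux B-score, printed positive for inhibition, exceeds three library SD while starting fluorescence stays within three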;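 also: channel opened by potassium depolarization with thallium stimulus after 20 min compound exposure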
KCNK9 inh: inhibitors of human KCNK9 two-pore domain potassium channel. Q9NPC2. HEK293 KCNK9, FluxOR thallium flux fluorescence; active compounds read low. B-score at 10 µM. 310,000 tested, 1.2% active;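 active = ratio B-score over 3 SD below the library mean, with starting fluorescence within 5 SD of its mean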;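 also: negative B-score means less thallium flux so channel inhibition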
Target sequence (Q9NPC2 whole entry, looked up, the tested form may be a part): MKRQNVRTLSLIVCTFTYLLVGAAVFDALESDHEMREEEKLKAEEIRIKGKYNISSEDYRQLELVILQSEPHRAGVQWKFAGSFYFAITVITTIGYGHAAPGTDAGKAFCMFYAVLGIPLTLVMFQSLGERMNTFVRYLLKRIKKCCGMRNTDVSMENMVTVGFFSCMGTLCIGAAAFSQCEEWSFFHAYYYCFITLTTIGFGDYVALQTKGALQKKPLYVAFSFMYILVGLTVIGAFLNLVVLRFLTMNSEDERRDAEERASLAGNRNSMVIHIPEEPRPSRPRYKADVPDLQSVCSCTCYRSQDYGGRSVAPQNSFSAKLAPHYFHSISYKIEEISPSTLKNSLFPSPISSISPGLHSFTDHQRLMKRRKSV
KCNK3 block: human KCNK3 channel inhibition, primary screen; O14649; CHO-KCNK3 thallium flux, FluxOR fluorescence; active compounds read low; B-score at 10 µM; 340,000 tested, 0.84% active;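 active = B-score under library mean minus 4 SD, starting fluorescence ratio at most library mean plus 5 SD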;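 also: more negative B-score means stronger inhibition of thallium flux through KCNK3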
KCNQ1 inh valid: human KCNQ1 channel inhibition, validation assay; shares compounds with KCNQ1 block; KCNQ1 cell line, FluxOR thallium flux fluorescence; 1,600 tested, 93% active; inhibition, % at 10 µM;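 active = primary screen active, with duplicate mean exceeding buffer control mean plus 3 SD of buffer wells, cut at about 28% in these data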;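 also: 0% = buffer control ratio and 100% = XE991 inhibitor control ratio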
CHO KCNQ1 ctr: activity in parental CHO cells lacking KCNQ1. parental CHO-K1, FluxOR thallium flux fluorescence ratio; active compounds read low; zero means no signal rise above baseline. shares compounds with KCNQ1 block. fluorescence ratio (Tl flux) at 10 µM. 1,600 tested, 21% active;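 active = mean of duplicate thallium-flux fluorescence ratios in parental host cells more than 5 SD below the buffer control mean, cut at about 0.38 in these data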;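 also: ratio is peak minus minimum fluorescence divided by baseline fluorescence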
KCNQ1 ephys val: human KCNQ1 inhibition validated by electrophysiology | shares compounds with KCNQ1 block | KCNQ1-CHO cells, automated patch clamp current | calls only at 10 µM | 490 tested, 20% active;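 active = KCNQ1 current drop exceeding 3 SD of negative control wells, seen in both duplicate runs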;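 also: steady state current during a 2 s step from -80 to +40 mV; negative values mean current inhibition and positive values mean potentiation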
KCNQ2 inh: rat KCNQ2 inhibition in KCNQ1 inhibitor specificity screen. shares compounds with KCNQ1 block. KCNQ2 cells, FluxOR thallium flux fluorescence. inhibition, % at 10 µM. 1,600 tested, 71% active;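 active = mean percent inhibition of the KCNQ2 thallium signal more than 5 SD above the buffer-only control wells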;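 also: KCNQ2 expressed in CHO cells; 0% = buffer control wells and 100% = XE-991 inhibitor control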
KCNQ1 KCNE1 spec: human KCNQ1/KCNE1 inhibition in KCNQ1 specificity screen | shares compounds with KCNQ1 block | KCNQ1/KCNE1 cells, FluxOR thallium flux fluorescence | inhibition, % at 10 µM | 1,600 tested, 77% active;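 active = mean percent inhibition of duplicate wells above the buffer-only control mean plus 3 SD of those controls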;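 also: 0% = buffer only wells and 100% = XE-991 inhibitor control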
KCNK9 block conf: human KCNK9 inhibitor confirmation; shares compounds with KCNK9 inh; HEK293 KCNK9 cells, FluxOR thallium flux fluorescence; inhibition, % at 10 µM; 4,900 tested, 43% active; AID 492992;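 active = thallium signal inhibited by more than 5 SD of the compound-free buffer control wells, on both duplicate plates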;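 also: 0% = assay buffer control wells without compound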
Kir2-1 spec: selectivity of KCNK9 modulators against mouse Kir2.1. 4,900 tested, 4% active. Kir2.1 cells, FluxOR thallium flux fluorescence. shares compounds with KCNK9 inh. AID 492993. inhibition, % at 10 µM;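 active = thallium signal drop more than 5 SD beyond the mean of the no-compound control wells, seen in both duplicate plates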;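 also: signal is fluorescence rise after thallium addition divided by baseline fluorescence; plate controls were assay buffer only for no effect and full block by chlorpromazine control for full effect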
HEK293 Tl ctr: non-induced cell nonspecific activity of KCNK9 modulators; non-induced KCNK9-HEK293, FluxOR thallium flux; 4,900 tested, 40% active; inhibition, % at 10 µM; shares compounds with KCNK9 inh;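 active = thallium signal drop beyond 5 SD of the untreated control mean, on both duplicate plates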;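 also: plate controls were buffer only IC0 wells for no effect and SID17386958 at its maximal inhibitory level for full effect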
KCNK3 confirm: human KCNK3 channel inhibition, confirmation assay; ratio percent of control, % at 10 µM; shares compounds with KCNK3 block; AID 651638; 2,400 tested, 99% active; CHO-KCNK3 thallium flux, FluxOR fluorescence; 0% buffer, 100% carvedilol maximal block;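 active = ratio percent of control, averaged over triplicates, above buffer control mean plus 5 SD, cut at about 64% in these data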;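 also: ratio is the fluorescence rise from min to max over baseline after thallium stimulus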
KCNK3 noninduced: activity in cells without induced KCNK3 expression. shares compounds with KCNK3 block. AID 651747. 2,400 tested, 40% active. thallium flux ratio (lower = more inhibition) at 10 µM. non-induced KCNK3 parental cells, FluxOR thallium flux; active compounds read low;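 active = thallium flux ratio, averaged over three wells, more than 5 SD below the buffer control mean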;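 also: host cells are CHO cells without KCNK3 induction; ratio is peak minus trough fluorescence over baseline then normalized to buffer controls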
The depositor's hits bear a star; i = inactive; · = not tested or not shown.

SMILES | KCNQ1 act | hERG protect | Kir21 block | KCNQ1 block | KCNK9 inh | KCNK3 block | KCNK9 block conf | Kir2-1 spec | HEK293 Tl ctr | others
Cc1ccc(-c2cc(-c3ccc(C)cc3)[n+](-c3ccccc3)c(-c3ccc(C)cc3)c2)cc1 | i | -39 | -12* | 9* | -19* | -18* | 76%* | 84%* | i
O=C1NC(=O)C(=Cc2ccc(-c3ccccc3[N+](=O)[O-])o2)C(=O)N1 | i | 1 | 0.33 | i | i | i | · | · | ·
O=C(COc1ccccc1)c1cn(Cc2ccccc2)c2ccccc12 | i | -9 | -3.3 | i | -10* | i | 52%* | i | 53%*
COC(=O)C1=C(c2cccc(OCc3ccccc3)c2)C[C@@H]2CC[C@H]1N2C(=O)NCc1ccc2[nH]ccc2c1 | · | · | · | · | · | i | · | · | ·
CCOc1cccc(C2NCc3ccccc3-n3cccc32)c1O (centres undefined) | i | -5 | -0.34 | i | i | i | · | · | ·
CN1CCN(Cc2ccc3ccccc3c2)CC1 | i | -4 | 0.63 | i | i | i | · | · | ·
CC1OC(OC2C=C3CCC4C(CCC5(C)C(c6ccc(=O)oc6)CCC45O)C3(C)CC2)C(O)C(OC2OC(CO)C(O)C(O)C2O)C1O (centres undefined) | · | · | · | · | · | i | · | · | ·
Oc1ccccc1CN(CCc1ccccc1)Cc1ccccc1 | i | -9 | -3.2 | 9* | -7.9* | -8.9* | · | · | · | KCNQ1 inh valid=108*;CHO KCNQ1 ctr=0.39;KCNQ1 ephys val=i;KCNQ2 inh=97%*;KCNQ1 KCNE1 spec=130%*;KCNK3 confirm=120*;KCNK3 noninduced=0.14*
Oc1cc2c(cc1CN1CCN(c3ccc(F)cc3)CC1)OCO2 | i | -9 | 0.21 | i | i | i | · | · | ·
CCc1ccc2c(CN3CC=C(c4ccccc4)CC3)cc(=O)oc2c1 | i | -10 | 1.7 | i | i | i | · | · | ·
O=c1[nH]c(=O)n(-c2ccccc2F)c(O)c1/C=C1\C=Nc2ccccc21 | i | -13 | 0.63 | i | i | i | · | · | ·
COC(=O)C1=C(C(=O)OC)C2OC1c1cc3ccccc3cc12 | · | · | · | · | · | i | · | · | ·
Cc1ccc2c(CN3CC=C(c4ccccc4)CC3)cc(=O)oc2c1C | i | -13 | 2.3 | i | i | i | i | i | i
CC(=O)N1Cc2cnnn2-c2ccccc2C1C#N (centres undefined) | · | · | · | · | · | i | · | · | ·
Brc1cc2c(cc1CN1CCN(c3ccccc3)CC1)OCCO2 | i | -4 | -0.15 | i | i | i | i | i | i
Cc1ccc(-c2cc(-c3ccccc3)cc(-c3ccccc3)[n+]2-c2ccccc2)cc1 | i | -46 | -9.7* | i | -9.2* | i | 75%* | 79%* | 34%*
CCCCCn1c(=O)c(C(=O)Nc2ccccc2)c(O)c2ccccc21 | i | 0 | -0.71 | i | i | i | · | · | ·
CSc1ccc(CN2CCN(c3ccccc3C)CC2)cc1 | i | -10 | -1.5 | i | i | i | i | i | i
O=C(c1cccc(Cl)c1)C1CCCN(Cc2cccc3cnccc23)C1 (centres undefined) | i | -11 | -2.1 | i | i | i | · | · | ·
COc1ccccc1OCC(=O)N1CCCC(N2CCN(c3ccc(F)cc3)CC2)C1 (centres undefined) | i | -4 | -1.8 | i | i | i | i | i | i
O=C(c1ccc(Cl)cc1)C1CCCN(Cc2ccc3c(c2)OCCO3)C1 (centres undefined) | i | -8 | -1.4 | i | i | i | i | i | i
CCCCn1c(=O)c(C(=O)NCc2ccc(Cl)cc2)c(O)c2ccccc21 | i | -12 | -0.12 | i | i | i | · | · | ·
O=C(COc1ccccc1Cl)N1CCCC(N2CCN(c3ccc(F)cc3)CC2)C1 (centres undefined) | i | -15 | 0.16 | i | i | i | i | i | i
CN1C(=O)C(C)(C2=CCCCC2)C(=O)NC1=S (centres undefined) | · | · | · | · | · | i | · | · | ·
COc1ccc(OCC(=O)N2CCCC(N3CCN(c4ccccc4C)CC3)C2)cc1 (centres undefined) | i | -13 | -1.7 | i | i | i | i | i | i
SMILES | KCNQ1 act | hERG protect | Kir21 block | KCNQ1 block | KCNK9 inh | KCNK3 block | KCNK9 block conf | Kir2-1 spec | HEK293 Tl ctr | others
Cc1cccc(C(=O)Nc2ccc(Cl)cc2C(=O)c2ccccc2)c1 | i | -10 | 0.15 | i | -8.4* | i | 32%* | i | 31%*
O=C(c1ccc(Cl)cc1)C1CCCN(Cc2cccc3cnccc23)C1 (centres undefined) | i | -26 | -1.4 | i | i | i | i | i | i
O=C(c1ccc(Cl)cc1)C1CCCN(Cc2ccc3ncccc3c2)C1 (centres undefined) | i | -28 | -0.38 | i | i | i | i | i | i
c1ccc(CCCN2CCN(CCOC(c3ccccc3)c3ccccc3)CC2)cc1 | i | -17 | -2.2 | i | i | i | i | i | i
CC12CCC(=O)C=C1CCC1C2CCC2(C)C(O)CCC12 (centres undefined) | · | · | · | · | · | i | · | · | ·
CCCCN(Cc1ccccc1)C1CCN(CCc2ccccc2)CC1 | i | -8 | -0.39 | i | i | i | i | i | i
